Laboratory results as given in ChEMBL document CHEMBL3593225 (Bioorg Med Chem, 2015).
Activity calls are given as the source filed them. No cut-off for these calls is given here.

Key:
[1] = molecular target: T1, 5-hydroxytryptamine receptor 1A (Homo sapiens) (UniProt P08908); assay: Agonist activity at human 5-HT1A receptor expressed in CHO cells after 90 mins by beta-arrestin-2 recruitment assay relative to 5-HT; format: cell-based
T1 sequence (whole entry): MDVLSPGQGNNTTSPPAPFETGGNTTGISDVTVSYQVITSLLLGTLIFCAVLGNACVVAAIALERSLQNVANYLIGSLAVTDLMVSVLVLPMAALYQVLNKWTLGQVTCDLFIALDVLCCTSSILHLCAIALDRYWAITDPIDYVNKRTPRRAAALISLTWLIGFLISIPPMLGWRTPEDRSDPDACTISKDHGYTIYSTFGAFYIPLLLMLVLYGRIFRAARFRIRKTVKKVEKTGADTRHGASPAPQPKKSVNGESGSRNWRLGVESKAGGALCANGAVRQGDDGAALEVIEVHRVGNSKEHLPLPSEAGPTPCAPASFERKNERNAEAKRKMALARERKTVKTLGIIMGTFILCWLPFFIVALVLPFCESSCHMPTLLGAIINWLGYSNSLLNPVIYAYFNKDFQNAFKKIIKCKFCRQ
How it was run: (§1)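 PathHunter enzyme-complementation β-arrestin-2 recruitment in CHO-K1 cells carrying HTR1A, 10^4 cells/well, plated 24–48 h at 37 °C before use. Compounds from methanol stocks, final 0.1–100 μM, applied for 90 min at 37 °C. Detection reagents then added for 60 min at room temperature, luminescence read. Pooled from 3–4 independent experiments in duplicate, with 5-HT on every plate as reference.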

[2] = molecular target: T2, 5-hydroxytryptamine receptor 1A (Homo sapiens, UniProt P08908); assay: Agonist activity at human 5-HT1A receptor expressed in human HeLa cell membranes assessed as stimulation of [35S]GTPgammaS binding after 20 mins by liquid scintillation counting analysis; format: functional
T2 sequence (P08908 whole entry): T1 sequence (whole entry)

[3] = molecular target: T2, 5-hydroxytryptamine receptor 1A; assay: Agonist activity at human 5-HT1A receptor expressed in CHO cells assessed as inhibition of forskolin-stimulated cAMP accumulation after 15 mins by ELISA; format: functional, cell-based
How it was run: (§2)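 CHO-1A cells (10^4/well) grown 24 h, then 24 h in serum-free DMEM/F-12. Compounds co-incubated with 1 μM forskolin for 15 min at 37 °C in serum-free medium with 5 μM pargyline and 2.5 mM theophylline. Lysis in 1% Triton X-100/0.1 M HCl, cAMP measured by acetylated ELISA. Sigmoidal or Gaussian bell-shaped fits.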

[4] = molecular target: T1, 5-hydroxytryptamine receptor 1A (Homo sapiens); assay: Agonist activity at human 5-HT1A receptor expressed in CHO cells assessed as inhibition of forskolin-stimulated cAMP accumulation after 15 mins by ELISA relative to 5-HT; format: functional, cell-based
How it was run: as §2, with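 “ELISA. Forskolin alone set as 0%, 5-HT maximum as 100%.” for “ELISA.”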

[5] = molecular target: T1, 5-hydroxytryptamine receptor 1A (Homo sapiens); assay: Agonist activity at human 5-HT1A receptor expressed in CHO cells assessed as ERK1/2 phosphorylation at 1 uM after 5 mins by Western blot analysis relative to 5-HT; format: cell-based
How it was run: (§3)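 CHO-1A cells (2 × 10^5/well) grown 24 h, then 24 h serum-free. Agonists given at 1 μM in medium with 5 μM pargyline and 2.5 mM theophylline for 5 min at 37 °C. Lysates in SDS buffer with protease/phosphatase inhibitors. Phospho-ERK1/2 Western blot densitometry normalized to calnexin, untreated baseline subtracted, 5-HT set as 100%. Three experiments in triplicate, one-way ANOVA with Dunnett's test against untreated.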

[6] = molecular target: T2, 5-hydroxytryptamine receptor 1A; assay: Agonist activity at human 5-HT1A receptor expressed in CHO cells after 90 mins by beta-arrestin-2 recruitment assay; format: cell-based
How it was run: as §1, with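 “read.” for “read. Pooled from 3–4 independent experiments in duplicate, with 5-HT on every plate as reference.”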

[7] = molecular target: T1, 5-hydroxytryptamine receptor 1A (Homo sapiens); assay: Ratio for agonist activity at human 5-HT1A receptor expressed in CHO cells by forskolin-stimulated cAMP accumulation assay to agonist activity at human 5-HT1A receptor expressed in CHO cells by beta-arrestin-2 recruitment assay; format: functional, cell-based
[8] = molecular target: T1, 5-hydroxytryptamine receptor 1A (Homo sapiens); assay: Agonist activity at human 5-HT1A receptor expressed in CHO cells assessed as ERK1/2 phosphorylation at 1 uM after 5 mins by Western blot analysis relative to control; format: cell-based; how it was run: as §3

| SMILES | Emax [1] | Ki [2] | EC50 [3] | Emax [4] | Activity [5] | EC50 [6] | Ratio [7] | Activity [8] | fold change (FC) [8] |
| --- | --- | --- | --- | --- | --- | --- | --- | --- | --- |
| CCCN(CCC)C1CCc2cccc(O)c2C1 (racemic) | 44.5% | – | – | – | – | – | – | – | – |
| COc1cccc2c1CCCC2CCCN1CCN(c2ccccn2)CC1 (stereo unspecified) | – | 0.48 nM | 0.776 nM | – | – | – | – | – | – |
| COc1cccc(CCCCN2CCN(c3ccccn3)CC2)c1 | 5.9% | 23 nM | – | 53.4% | – | – | – | – | – |
| COc1cccc([C@H]2CC[C@H](N3CCN(c4ccccn4)CC3)CC2)c1 | 27.9% | 0.028 nM | 0.794 nM | 69.5% | 30.4% | 0.324 nM | < 10 | – | – |
| COc1ccc2c(c1)CC(CCN1CCN(c3ccccn3)CC1)CC2 (stereo unspecified) | 35.9% | 0.16 nM | 20.9 nM | 73.5% | – | 3.55 nM | < 10 | – | – |
| COc1cccc2c(CCCN3CCN(c4ccccn4)CC3)cccc12 | 10.7% | 0.38 nM | 1.26 nM | 53.6% | – | – | – | inactive | – |
| NCCc1c[nH]c2ccc(O)cc12 | – | – | – | – | – | – | – | – | 6.4 |
| COc1cccc2c1CCC/C2=C\CCN1CCN(c2ccccn2)CC1 | 22.8% | 0.31 nM | 2.95 nM | 66.9% | – | 3390 nM | < 10 | – | – |
